From ChEMBL document CHEMBL1782008, “Paraminabeolides A-F, cytotoxic and anti-inflammatory marine withanolides from the soft coral Paraminabea acronocephala” (J Nat Prod, 2011)
pIC50: −log10 of the molar value.

Assays:
[1] = Cytotoxicity against human Hep3B cells by MTT assay; type: functional, cell-based, Hep 3B2
RAW264.7 [2] = assay: Antiinflammatory activity in mouse RAW264.7 cells assessed as inhibition of LPS-induced COX2 protein expression at 10 uM by Western blotting analysis; type: functional
Method in brief: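 RAW264.7 macrophages (ATCC) stimulated with LPS and treated at 10 μM. iNOS and COX-2 protein levels were quantified by immunoblot and expressed as % of LPS-only control cells (100%). Means ± SEM, n = 6.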

HepG2 = assay: Cytotoxicity against human HepG2 cells by MTT assay; type: functional, cell-based
MCF7 = assay: Cytotoxicity against human MCF7 cells by MTT assay; type: functional, cell-based
RAW264.7 [3] = assay: Antiinflammatory activity in mouse RAW264.7 cells assessed as residual LPS-induced iNOS protein level at 10 uM by Western blotting analysis
[4] = system: beta-actin protein expression; assay: Toxicity in mouse RAW264.7 cells assessed as inhibition of beta-actin protein expression at 10 uM by Western blotting analysis; values are per cent of control
MDA-MB-231 = assay: Cytotoxicity against human MDA-MB-231 cells by MTT assay; type: functional, cell-based

Q: With `COc1cccc2c1C(=O)c1c(O)c3c(c(O)c1C2=O)C[C@@](O)(C(=O)CO)C[C@@H]3O[C@H]1C[C@H](N)[C@H](O)[C@H](C)O1` [DOXORUBICIN] as the molecule, how does the pIC50 [1] read?
A: Its pIC50 is 6.15.

Q: Which COX-2 expression (% of LPS control) at 10 µM (RAW264.7 [2]) does the source give for `CC1=C(C)C(=O)O[C@@H]([C@@H](C)[C@H]2CC[C@H]3[C@@H]4CCC5=CC(=O)C=C[C@]5(C)[C@H]4CC[C@]23C)C1` [MINABEOLIDE 1] here?
A: The COX-2 expression (% of LPS control) at 10 µM was 18.3%.

Q: What about the pIC50 (HepG2) of the same molecule?
A: The pIC50 was 5.28.

Q: And the pIC50 (MCF7)?
A: The pIC50 was 4.73.

Q: And the residual iNOS protein level at 10 µM (RAW264.7 [3])?
A: The residual iNOS protein level at 10 µM was 9.6%.

Q: With `CC(=O)OC[C@]12CC[C@H]3[C@@H](CCC4=CC(=O)C=C[C@@]43C)[C@@H]1CC[C@@H]2[C@H](C)[C@H]1CC(C)=C(C)C(=O)O1` [MINABEOLIDE 2] as the molecule, how does the COX-2 expression (% of LPS control) at 10 µM (RAW264.7 [2]) read?
A: The COX-2 expression (% of LPS control) at 10 µM was 51.2%.

Q: What about the residual iNOS protein level at 10 µM (RAW264.7 [3]) of the same molecule?
A: The residual iNOS protein level at 10 µM was 45.7%.

Q: Which results are given for `C[C@@H]([C@H]1CC[C@H]2[C@@H]3CCC4=CC(=O)C=C[C@]4(C)[C@H]3CC[C@]12C)[C@H]1CC[C@H](C)C(=O)O1` [MINABEOLIDE 4]?
A: COX-2 expression (% of LPS control) at 10 µM (RAW264.7 [2]): 22.4%; residual iNOS protein level at 10 µM (RAW264.7 [3]): 23.2%

Q: With `CC(=O)OC[C@]12CC[C@H]3[C@@H](CCC4=CC(=O)C=C[C@@]43C)[C@@H]1CC[C@@H]2[C@H](C)[C@H]1CC[C@H](C)C(=O)O1` [MINABEOLIDE 5] as the molecule, how does the COX-2 expression (% of LPS control) at 10 µM (RAW264.7 [2]) read?
A: Its COX-2 expression (% of LPS control) at 10 µM is 31.3%.

Q: What about the residual iNOS protein level at 10 µM (RAW264.7 [3]) of the same molecule?
A: The residual iNOS protein level at 10 µM was 6.3%.

Q: With `CC1=C(C)C(=O)O[C@@H]([C@@H](C)[C@H]2CC[C@H]3[C@@H]4CCC5=CC(=O)C=C[C@]5(C)[C@H]4CC[C@]23C=O)C1` [PARAMINABEOLIDE A] as the molecule, how does the pIC50 (HepG2) read?
A: The pIC50 was 5.10.

Q: What about the residual iNOS protein level at 10 µM (RAW264.7 [3]) of the same molecule?
A: The residual iNOS protein level at 10 µM was 11%.

Q: What about the residual activity at 10 µM [4] of the same molecule?
A: The residual activity at 10 µM was 66.5%.

Q: With `CC(=O)OC[C@]12CC[C@H]3[C@@H](CCC4=CC(=O)C=C[C@@]43C)[C@@H]1CC[C@@H]2[C@H](C)[C@H]1C[C@H](C)[C@H](C)C(=O)O1` [PARAMINABEOLIDE B] as the molecule, how does the pIC50 (MDA-MB-231) read?
A: Its pIC50 is 4.71.

Q: What about the pIC50 (MCF7) of the same molecule?
A: Its pIC50 is 4.83.

Q: And the residual iNOS protein level at 10 µM (RAW264.7 [3])?
A: Its residual iNOS protein level at 10 µM is 7.3%.

Q: For `CC(=O)OC[C@]12CC[C@H]3[C@@H](CCC4=CC(=O)C=C[C@@]43C)[C@@H]1CC[C@@H]2[C@H](C)[C@H](O)[C@@H]1OC(=O)[C@H](C)[C@H]1C` [PARAMINABEOLIDE C], which residual iNOS protein level at 10 µM (RAW264.7 [3]) is on record?
A: Its residual iNOS protein level at 10 µM is 37.9%.

Q: With `C[C@H]([C@H](O)[C@@H]1OC(=O)[C@H](C)[C@@H]1C)[C@H]1CC[C@H]2[C@@H]3CCC4=CC(=O)C=C[C@]4(C)[C@H]3CC[C@]12C` [PARAMINABEOLIDE D] as the molecule, how does the residual iNOS protein level at 10 µM (RAW264.7 [3]) read?
A: Its residual iNOS protein level at 10 µM is 43.3%.
